TDP2 absorb: human TDP2 enzyme inhibitors, primary screen, biochemical, epi absorbance, recombinant enzyme; Tyrosyl-DNA phosphodiesterase 2 (Homo sapiens), O95551; T5PNP hydrolysis, p-nitrophenol absorbance 415 nm; inhibition, % at 12.8 µM; 0.34% of 370,000 active;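 active means inhibition above the mean of all tested compounds plus 3 SD, set per campaign, cut at about 25% in these data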;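 further: 0% = DMSO with enzyme and 100% = buffer with substrate but no TDP2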
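System – recombinant human TDP2 · Quantity – TDP2 enzyme at 120 nM final · Doses – single concentration, 12.8 µM nominal, with 1% DMSO · Incubation – 2 h at 37 °C · Measured by – epi absorbance of p-nitrophenol freed from T5PNP by hydrolysis · Read-out – % inhibition relative to enzyme-containing and enzyme-free wells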
MBD2 inh: inhibitors of MBD2 binding to methylated DNA, primary screen, biochemical, TR-FRET, DNA-binding domain, human; MBD2 binding to methylated oligonucleotide; 0.31% of 370,000 active; inhibition, % at 4.4 µM; in the data active means inhibition above about 13%
Casp6 inh: human caspase-6 inhibitors, primary screen, biochemical, VEID-R110 fluorescence, single point, set 2. purified caspase-6, Z-VEID-R110 cleavage fluorescence. 0.53% of 350,000 active. inhibition, % at 12.5 µM. P55212;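 active means mean inhibition across replicates at least about 35%, with every replicate also reaching that limit, limit read from the data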;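 further: 0% = median of neutral control wells and 100% = no fluorescence left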
NSD2 inh: NSD2 histone methyltransferase inhibitors, primary screen, biochemical, AlphaScreen, single concentration, set 2 | NSD2 peptide methylation, 120 min | inhibition, % at 12.5 µM | 0.54% of 310,000 active | AID 743445, 2014; in the data active means inhibition above about 50%
UHRF1 binding: UHRF1 methylated DNA binding inhibitors, primary screen, counter-screen for MBD2 inhibitor project, biochemical, TR-FRET, human UHRF1, single concentration; inhibition, % at 4.4 µM; UHRF1 binding to methylated oligo; E3 ubiquitin-protein ligase UHRF1 (Homo sapiens), Q96T88; 0.75% of 370,000 active; in the data active means inhibition above about 21%;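 further: UHRF1 SRA domain binding a hemimethylated CpG hairpin DNA probe; 0% = median of test compound wells and 100% = reference inhibitor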
Target sequence (Q96T88 whole entry, looked up, the tested form may be a part): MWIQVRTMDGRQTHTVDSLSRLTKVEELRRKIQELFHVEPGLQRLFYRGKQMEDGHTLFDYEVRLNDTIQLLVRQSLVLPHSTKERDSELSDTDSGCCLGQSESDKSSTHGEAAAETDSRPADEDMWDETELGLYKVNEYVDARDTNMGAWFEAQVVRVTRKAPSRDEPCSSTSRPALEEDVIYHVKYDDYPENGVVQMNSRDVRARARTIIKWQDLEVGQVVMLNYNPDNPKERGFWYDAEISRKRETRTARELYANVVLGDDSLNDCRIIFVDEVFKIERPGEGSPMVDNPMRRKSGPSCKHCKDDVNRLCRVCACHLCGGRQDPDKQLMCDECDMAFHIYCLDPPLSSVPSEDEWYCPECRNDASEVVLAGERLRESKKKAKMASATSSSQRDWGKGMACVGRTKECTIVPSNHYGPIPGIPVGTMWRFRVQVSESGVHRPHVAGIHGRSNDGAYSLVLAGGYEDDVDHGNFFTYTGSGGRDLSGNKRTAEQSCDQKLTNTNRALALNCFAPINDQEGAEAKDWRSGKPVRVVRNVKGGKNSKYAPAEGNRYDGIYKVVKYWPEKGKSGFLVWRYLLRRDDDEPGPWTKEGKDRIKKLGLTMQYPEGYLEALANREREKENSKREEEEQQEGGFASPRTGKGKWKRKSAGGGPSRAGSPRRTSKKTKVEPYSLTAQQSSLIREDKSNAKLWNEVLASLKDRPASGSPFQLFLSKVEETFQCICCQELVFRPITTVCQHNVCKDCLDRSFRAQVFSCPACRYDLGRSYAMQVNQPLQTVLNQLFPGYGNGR
LEDGF integ inh: blockers of LEDGF/p75-dependent integrase strand transfer – biochemical, TR-FRET, high throughput, primary screen | AID 743269, 2014 | inhibition, % at 3.7 µM | 0.64% of 370,000 active | HIV-1 integrase (with human LEDGF/p75) | TR-FRET IN-LEDGF/p75 DNA integration, Eu/Cy5;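 active means inhibition above the screen-wide mean plus 3 SD, cut at about 13% in these data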;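 further: signal is the Cy5 over europium emission ratio at 671 and 618 nm; 0% = plate median of compound wells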
IN multimer act: HIV-1 IN multimer formation enhancers, counter-screen for LEDGF/p75 integration inhibitor project, biochemical, TR-FRET; shares compounds with LEDGF integ inh; activation, % at 7.7 µM; AID 1053131, 2014; 17% of 2,000 active; TR-FRET HIV-1 integrase multimerization; in the data active means activation above about 8.9%
TRFRET interf: TR-FRET optical interference artefacts, confirmation, artefact control for LEDGF/p75-dependent integration inhibitor project, biochemical, HIV-1 IN multimerization; shares compounds with LEDGF integ inh; inhibition, % at 7.7 µM; TR-FRET optical interference counterscreen; 2,000 tested, under 10 active;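 active means inhibition above the mean over all tested compounds plus 3 SD, which no compound reached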;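 further: 0% = integrase with antibodies and DMSO and 100% = antibodies without integrase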
LEDGF integ conf: inhibitors of HIV-1 IN-LEDGF/p75 DNA integration, confirmation, biochemical, TR-FRET; shares compounds with LEDGF integ inh; TR-FRET LEDGF/p75-dependent HIV-1 integration; inhibition, % at 3.7 µM; 36% of 2,000 active; AID 1053136, 2014; in the data active means inhibition above about 14%
The depositor's hits bear a star; . = no result shown. The list is not random: actives were taken first. Their share in the collection is about 1.9%.

SMILES	TDP2 absorb	MBD2 inh	Casp6 inh	NSD2 inh	UHRF1 binding	LEDGF integ inh	IN multimer act	TRFRET interf	LEDGF integ conf
CC(C)(C)NC(=O)NC(=O)CSc1ccc(S(=O)(=O)N2CCCCC2)cn1	-12	-6	1	0	-1	20*	1	-4	1
Cc1ccc(S(=O)(=O)Nc2ccc3c(c2)C(=O)N([C@H](C)CO)C[C@@H](C)[C@H](CN(C)Cc2ccc(-c4ccccc4)cc2)O3)cc1	.	.	2	.	.	.	.	.	.
Clc1cccc(C2CCN(Cc3nc(CC4CC4)no3)C2)c1 (configuration not stated)	-2	0	-1	2	0	35*	0	2	0
CC1=CC(=O)C=CC1=Nc1ccc(N(C)C)cc1	-5	-8	7	0	1	27*	5	-19	2
CC(=O)Nc1ccc(-c2ccnc3c2CC(C(=O)Nc2ccc(Cl)c(C(F)(F)F)c2)O3)cc1 (configuration not stated)	8	-1	3	0	1	37*	0	-1	-1
COc1ccc(Cl)cc1NC(=O)NNC(=O)C(=O)Nc1ccc(F)cc1	-3	0	-3	0	-2	65*	0	2	4
c1ccc2c(C(c3nnnn3-c3ccc4c(c3)OCCO4)N3CCCC3)ccnc2c1 (configuration not stated)	2	-4	-35	.	-6	-1	.	.	.
CCOC(=O)[C@]12CCCC=C1N(Cc1ccccc1)C(=O)[C@H](CC(=O)N1CCCCCC1)C2	4	0	-2	.	2	23*	2	-12	-10
N#CC1=C(N)Oc2cc(N)ccc2C1c1ccc(F)cc1 (configuration not stated)	-10	-7	.	-2	-4	23*	1	-6	1
C[C@@H]1CCCCO[C@H](CN(C)C(=O)Nc2ccc(F)cc2)[C@@H](C)CN([C@@H](C)CO)C(=O)c2cc(NC(=O)Nc3ccccc3)ccc2O1	.	.	2	.	.	.	.	.	.
CCN(CC)c1ccc(N=Cc2cc(Br)ccc2O)cc1	-3	-7	-8	-2	-4	24*	6	-23	7
C=CCn1c(N)c(C(=O)Nc2ccccc2)c2nc3ccccc3nc21	-4	-5	.	-14	-9	21*	2	-7	0
S=c1[nH]nc(-c2ccncc2)n1/N=C/C=C/c1ccco1	7	0	51*	25	14	18*	5	-26	33*
Cc1c(C(=O)N2CCCCC2)c(S(=O)(=O)N(C)Cc2ccccc2)c(C)n1C	4	-4	1	1	2	1	.	.	.
Cc1ccccc1C(=O)Nc1ccc(S(=O)(=O)NCC2CCCO2)cc1 (configuration not stated)	7	2	-1	-4	0	15*	0	2	0
Cc1ccccc1OCC(=O)N/N=C/c1ccc([N+](=O)[O-])o1	-9	-2	24	12	2	0	.	.	.
C/C=C/c1ccc([C@@H]2[C@H](CO)N(C(=O)C3CCC3)C23CN(S(=O)(=O)CC)C3)cc1	.	.	-1	.	.	.	.	.	.
Cc1ccc(-n2nc(C(=O)N3CCOCC3)cc2-c2ccc(Cl)cc2)cc1	-2	3	.	1	-1	-4	.	.	.
